Assay results from ChEMBL document CHEMBL1166015, “Design, synthesis, and docking of highly hypolipidemic agents: Schizosaccharomyces pombe as a new model for evaluating alpha-asarone-based HMG-CoA reductase inhibitors” (Bioorg Med Chem, 2010).

Columns and labels:
Mus musculus [1] = assay: Hypolipidemic activity in high cholesterol diet fed ICR mouse assessed as reduction of triglyceride level at 100 mg/kg/day, po after 12 hrs of last cholesterol challenge relative to control; parameters: scale not given: the % may be the effect or the level left
Mus musculus [2] = assay: Hypolipidemic activity in high cholesterol diet fed ICR mouse assessed as reduction of total cholesterol level at 100 mg/kg/day, ip after 12 hrs of last cholesterol challenge relative to control; type: functional; parameters: scale not given: the % may be the effect or the level left; conditions: route intraperitoneal
In short: (§1)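 Male ICR mice (24–27 g), six per group, were fed a high-cholesterol diet ad libitum for 6 days (1.0% cholesterol, 0.5% sodium cholate, 5% butter, 30% sucrose, 10% casein, 53.5% chow). Basal-diet mice served as controls. Dosing was 5 mL/kg and solutions were made fresh. Mice were fasted 12 h before sacrifice and bled periorbitally. Serum TC, HDL-C and TG were read on an analyzer, with LDL-C by Friedewald.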

Mus musculus [3] = assay: Hypolipidemic activity in ICR mouse assessed as decrease in Tyloxapol-induced HDL-cholesterol level at 100 mg/kg, ip administered 1 hr before Tyloxapol challenge and 22, 48 hrs after Tyloxapol challenge measured after 22 hrs relative to control; type: functional; parameters: scale not given: the % may be the effect or the level left; conditions: route intraperitoneal
In short: (§2)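 Male ICR mice (24–27 g), groups of six. Hyperlipidemia induced by ip Tyloxapol (Triton WR 1339) 400 mg/kg in water. Drug given at 5 mL/kg 1 h before and 22 and 48 h after injection; vehicle controls. Blood drawn 22 h post-injection by periorbital bleeding. Serum total cholesterol, HDL-C and triglycerides measured on an automatic analyzer; LDL-C by the Friedewald equation. Values are % of the Tyloxapol group, mean ± SE.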

Mus musculus [4] = assay: Hypolipidemic activity in high cholesterol diet fed ICR mouse assessed as reduction of LDL cholesterol level at 100 mg/kg/day, po after 12 hrs of last cholesterol challenge relative to control; parameters: scale not given: the % may be the effect or the level left
Mus musculus [5] = assay: Hypolipidemic activity in high cholesterol diet fed ICR mouse assessed as reduction of triglyceride level at 50 mg/kg/day, po after 12 hrs of last cholesterol challenge relative to control; parameters: scale not given: the % may be the effect or the level left
Mus musculus [6] = assay: Hypolipidemic activity in ICR mouse assessed as decrease in Tyloxapol-induced LDL-cholesterol level at 100 mg/kg, ip administered 1 hr before Tyloxapol challenge and 22, 48 hrs after Tyloxapol challenge measured after 22 hrs relative to control; type: functional; parameters: scale not given: the % may be the effect or the level left; conditions: route oral, in the assay text read “po administered” for “ip administered”
In short: as §2

Mus musculus [7] = assay: Hypolipidemic activity in high cholesterol diet fed ICR mouse assessed as reduction of HDL cholesterol level at 50 mg/kg/day, po after 12 hrs of last cholesterol challenge relative to control; parameters: scale not given: the % may be the effect or the level left
[8] = molecular target: T1, 3-hydroxy-3-methylglutaryl-coenzyme A reductase (Schizosaccharomyces pombe 972h-, UniProt Q10283); assay: Inhibition of Schizosaccharomyces pombe HMG-CoA reductase by spectrophotometry; conditions: read-out: IC50
T1 sequence (Q10283 whole entry): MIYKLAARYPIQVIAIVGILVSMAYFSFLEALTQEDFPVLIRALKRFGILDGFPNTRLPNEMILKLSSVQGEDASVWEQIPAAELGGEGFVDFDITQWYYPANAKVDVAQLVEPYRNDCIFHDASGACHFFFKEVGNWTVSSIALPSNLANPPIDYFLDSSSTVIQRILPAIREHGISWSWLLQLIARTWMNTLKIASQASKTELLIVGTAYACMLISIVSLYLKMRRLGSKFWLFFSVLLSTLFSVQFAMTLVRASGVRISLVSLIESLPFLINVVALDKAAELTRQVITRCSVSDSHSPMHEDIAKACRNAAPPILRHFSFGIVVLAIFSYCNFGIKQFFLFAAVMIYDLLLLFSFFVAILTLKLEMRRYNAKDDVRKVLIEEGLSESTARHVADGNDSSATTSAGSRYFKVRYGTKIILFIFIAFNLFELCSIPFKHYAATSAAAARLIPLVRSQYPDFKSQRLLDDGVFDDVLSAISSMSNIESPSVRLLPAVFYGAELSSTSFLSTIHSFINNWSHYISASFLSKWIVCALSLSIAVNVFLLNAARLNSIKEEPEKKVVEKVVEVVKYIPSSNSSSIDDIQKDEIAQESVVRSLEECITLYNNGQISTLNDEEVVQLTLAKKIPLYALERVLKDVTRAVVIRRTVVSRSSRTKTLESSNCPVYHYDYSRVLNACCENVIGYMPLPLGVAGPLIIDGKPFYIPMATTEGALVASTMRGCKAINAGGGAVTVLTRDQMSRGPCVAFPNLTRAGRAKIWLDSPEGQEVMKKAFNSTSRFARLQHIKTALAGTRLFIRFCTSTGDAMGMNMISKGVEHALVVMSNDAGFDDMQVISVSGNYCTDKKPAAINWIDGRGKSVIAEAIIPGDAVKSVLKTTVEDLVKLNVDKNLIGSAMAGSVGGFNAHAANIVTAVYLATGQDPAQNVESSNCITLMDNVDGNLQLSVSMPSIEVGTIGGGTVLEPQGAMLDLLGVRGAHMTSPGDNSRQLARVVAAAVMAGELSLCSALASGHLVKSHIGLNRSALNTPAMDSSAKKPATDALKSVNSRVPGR
In short: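 Membrane HMGR partially purified from S. pombe 972 h (YPD, 28 °C, 48 h) via centrifugation, Triton X-100 solubilization, 65 °C heat step, ammonium sulfate and calcium phosphate gel. Enzyme activated 37 °C 30 min, pre-incubated with compound (DMSO stocks 1–5 mM) 30 min at 37 °C. Assay: 200 µg enzyme, 0.13 mM HMG-CoA, 50 mM Tris-HCl pH 7.5; started with 0.13 mM NADPH; A340 decrease over 2 min; triplicate; IC50 derived.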

Mus musculus [9] = assay: Hypolipidemic activity in high cholesterol diet fed ICR mouse assessed as reduction of LDL cholesterol level at 50 mg/kg/day, po after 12 hrs of last cholesterol challenge relative to control; parameters: scale not given: the % may be the effect or the level left
Mus musculus [10] = assay: Hypolipidemic activity in ICR mouse assessed as decrease in Tyloxapol-induced total cholesterol level at 50 mg/kg, ip administered 1 hr before Tyloxapol challenge and 22, 48 hrs after Tyloxapol challenge measured after 22 hrs relative to control; type: functional; parameters: scale not given: the % may be the effect or the level left; conditions: route oral, in the assay text read “po administered” for “ip administered”
In short: as §2

Mus musculus [11] = assay: Hypolipidemic activity in ICR mouse assessed as decrease in Tyloxapol-induced HDL-cholesterol level at 50 mg/kg, ip administered 1 hr before Tyloxapol challenge and 22, 48 hrs after Tyloxapol challenge measured after 22 hrs relative to control; type: functional; parameters: scale not given: the % may be the effect or the level left; conditions: route oral, in the assay text read “po administered” for “ip administered”
In short: as §2

Mus musculus [12] = assay: Hypolipidemic activity in high cholesterol diet fed ICR mouse assessed as reduction of HDL cholesterol level at 100 mg/kg/day, po after 12 hrs of last cholesterol challenge relative to control; parameters: scale not given: the % may be the effect or the level left
Mus musculus [13] = assay: Hypolipidemic activity in ICR mouse assessed as decrease in Tyloxapol-induced triglyceride level at 100 mg/kg, ip administered 1 hr before Tyloxapol challenge and 22, 48 hrs after Tyloxapol challenge measured after 22 hrs relative to control; type: functional; parameters: scale not given: the % may be the effect or the level left; conditions: route intraperitoneal
In short: as §2

Mus musculus [14] = assay: Hypolipidemic activity in ICR mouse assessed as decrease in Tyloxapol-induced total cholesterol level at 100 mg/kg, ip administered 1 hr before Tyloxapol challenge and 22, 48 hrs after Tyloxapol challenge measured after 22 hrs relative to control; type: functional; parameters: scale not given: the % may be the effect or the level left; conditions: route oral, in the assay text read “po administered” for “ip administered”
In short: as §2

Mus musculus [15] = assay: Hypolipidemic activity in high cholesterol diet fed ICR mouse assessed as reduction of total cholesterol level at 50 mg/kg, ip after 12 hrs of last cholesterol challenge relative to control; type: functional; parameters: scale not given: the % may be the effect or the level left; conditions: route intraperitoneal
In short: as §1

Mus musculus [16] = assay: Hypolipidemic activity in ICR mouse assessed as decrease in Tyloxapol-induced triglyceride level at 50 mg/kg, ip administered 1 hr before Tyloxapol challenge and 22, 48 hrs after Tyloxapol challenge measured after 22 hrs relative to control; type: functional; parameters: scale not given: the % may be the effect or the level left; conditions: route intraperitoneal
In short: as §2

Mus musculus [17] = assay: Hypolipidemic activity in ICR mouse assessed as decrease in Tyloxapol-induced LDL-cholesterol level at 50 mg/kg, ip administered 1 hr before Tyloxapol challenge and 22, 48 hrs after Tyloxapol challenge measured after 22 hrs relative to control; type: functional; parameters: scale not given: the % may be the effect or the level left; conditions: route oral, in the assay text read “po administered” for “ip administered”
In short: as §2

CCCc1cc(OC)c(OCC(=O)OC)cc1O
Activity (Mus musculus [1]): -55.91%
Activity (Mus musculus [2]): -74.14%
Activity (Mus musculus [3]): -25.03%
Activity (Mus musculus [4]): -41.81%
Activity (Mus musculus [5]): -68.42%
Activity (Mus musculus [6]): -23.15%
Activity (Mus musculus [7]): -18.89%
IC50 [8]: 66.5 µM
Activity (Mus musculus [9]): -28.88%
Activity (Mus musculus [10]): -68.32%
Activity (Mus musculus [11]): -29.15%
Activity (Mus musculus [12]): -13.45%
Activity (Mus musculus [13]): -47.07%
Activity (Mus musculus [14]): -68.42%
Activity (Mus musculus [15]): -53.34%
Activity (Mus musculus [16]): -38.63%
Activity (Mus musculus [17]): -28.94%

COC(=O)COc1ccccc1C
IC50 [8]: 91.3 µM

CCCCc1cc(OC)c(OC)cc1OC
IC50 [8]: 219 µM

CCc1ccc(OCC(=O)OC)c([N+](=O)[O-])c1
IC50 [8]: 197 µM

C=CCc1cc(OC)c(OC)cc1O
Activity (Mus musculus [1]): -42.39%
Activity (Mus musculus [2]): -40.67%
Activity (Mus musculus [3]): -41.77%
Activity (Mus musculus [4]): -44.22%
Activity (Mus musculus [5]): -37.78%
Activity (Mus musculus [6]): -52.07%
Activity (Mus musculus [7]): -40.08%
IC50 [8]: 78.8 µM
Activity (Mus musculus [9]): 26.49%
Activity (Mus musculus [10]): -49.79%
Activity (Mus musculus [11]): -39.67%
Activity (Mus musculus [12]): -35.96%
Activity (Mus musculus [13]): -6.83%
Activity (Mus musculus [14]): -54.11%
Activity (Mus musculus [15]): -33.45%
Activity (Mus musculus [16]): -23.2%
Activity (Mus musculus [17]): -42.98%

C/C=C/c1ccc(OCCNC(=O)c2ccc(Cl)cc2)c(OC)c1
IC50 [8]: 129 µM

CCCc1cc(OC)c(OC)cc1O
Activity (Mus musculus [1]): -38.38%
Activity (Mus musculus [2]): -24.12%
Activity (Mus musculus [3]): -37.36%
Activity (Mus musculus [4]): -22.77%
Activity (Mus musculus [5]): -62.42%
Activity (Mus musculus [6]): -35.05%
Activity (Mus musculus [7]): -72.01%
IC50 [8]: 73.6 µM
Activity (Mus musculus [9]): -60.81%
Activity (Mus musculus [10]): -76.85%
Activity (Mus musculus [11]): -38.67%
Activity (Mus musculus [12]): -23.07%
Activity (Mus musculus [13]): -14.84%
Activity (Mus musculus [14]): -55.75%
Activity (Mus musculus [15]): -59.76%
Activity (Mus musculus [16]): -60.69%
Activity (Mus musculus [17]): -66.67%

CCc1ccccc1OCC(=O)OC
IC50 [8]: 506 µM

CCc1ccc(OCC(=O)OC)cc1
IC50 [8]: 1320 µM

CCOC(=O)COc1cccc(C)c1
IC50 [8]: 182 µM

CCOC(=O)COc1cccc(CC)c1
IC50 [8]: 1620 µM

C=CCc1ccc(OCC(=O)OCC)c(OC)c1
IC50 [8]: 156 µM
